Measurements from ChEMBL document CHEMBL1121657, “Effects of 1-arylpyrroles and naphthoflavones upon cytochrome P-450 dependent monooxygenase activities” (J Med Chem, 1981).

Columns and labels:
Rattus norvegicus [1] = organism: Rattus norvegicus; assay: Michaelis-Menten constant for 7-ethoxycoumarin deethylation in rat liver microsomes exposed to beta-naphthoflavone at 1000 nM; conditions: Microsome
Rattus norvegicus [2] = organism: Rattus norvegicus; assay: Compound was evaluated for alpha -rate constant, in liver microsomes from beta-naphthoflavone-exposed rats; conditions: Microsome
Summary of the method: (§1)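 Rats (male Sprague-Dawley, 75-125 g) dosed ip with 3MC or βNF, 50 mg/kg in corn oil, on 3 successive days; liver microsomes isolated day 4. 7-Ethoxycoumarin deethylation (2.5-300 μM substrate) measured with inhibitor present; KM and Vmax by Eisenthal–Cornish-Bowden direct linear method. Ki from x-intercept of least-squares KM/Vmax vs [I]; αKi from x-intercept of 1/Vmax vs [I].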

[3] = Compound was evaluated for inhibition constant, in liver microsomes from 3-methylcholanthrene-exposed rats; design: species or system Rattus norvegicus, Microsome
Rattus norvegicus [4] = organism: Rattus norvegicus; assay: Maximum rate constant for 7-ethoxycoumarin deethylation in rat liver microsomes exposed to beta-naphthoflavone at concentration of 1000 uM; conditions: Microsome
Summary of the method: (§2)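 Liver microsomes from male Sprague-Dawley rats given 3MC or βNF ip (50 mg/kg/day, corn oil, 3 days), harvested day 4. NADPH-regenerating system in 0.1 M Tris-HCl pH 7.4. Substrate 2.5-300 μM final. Inhibitor added from methanol stock. Reaction started with 0.375-0.56 mg microsomal protein, run 4 min at 37 °C, stopped with TCA. 7-Hydroxycoumarin fluorescence read at pH 10.3. At least four assays per substrate concentration. KM and Vmax by direct linear method, with distribution-free 95% confidence limits.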

Rattus norvegicus [5] = organism: Rattus norvegicus; assay: Michaelis-Menten constant for 7-ethoxycoumarin deethylation in rat liver microsomes exposed to 3-methylcholanthrene at concentration of 200 uM; conditions: Microsome
Summary of the method: as §2

Rattus norvegicus [6] = organism: Rattus norvegicus; assay: Maximum rate constant for 7-ethoxycoumarin deethylation in rat liver microsomes exposed to beta-naphthoflavone at concentration of 1500 uM; conditions: Microsome
Summary of the method: as §2

Rattus norvegicus [7] = organism: Rattus norvegicus; assay: Maximum rate constant for 7-ethoxycoumarin deethylation in rat liver microsomes 3-methylcholanthrene at concentration of 50 nM; conditions: Microsome
Rattus norvegicus [8] = organism: Rattus norvegicus; assay: Maximum rate constant for 7-ethoxycoumarin deethylation in rat liver microsomes 3-methylcholanthrene at concentration of 100 nM; conditions: Microsome
[9] = Compound was evaluated for inhibition constant, in liver microsomes from beta-naphthoflavone-exposed rats; design: species or system Rattus norvegicus, Microsome
Rattus norvegicus [10] = organism: Rattus norvegicus; assay: Michaelis-Menten constant for 7-ethoxycoumarin deethylation in rat liver microsomes exposed to 3-methylcholanthrene at concentration of 50 nM; conditions: Microsome
Rattus norvegicus [11] = organism: Rattus norvegicus; assay: Maximum rate constant for 7-ethoxycoumarin deethylation in rat liver microsomes 3-methylcholanthrene at concentration of 200 nM; conditions: Microsome
Rattus norvegicus [12] = organism: Rattus norvegicus; assay: Compound was evaluated for alpha -rate constant, in liver microsomes from 3-methylcholanthrene-exposed rats; conditions: Microsome
Summary of the method: as §1

Rattus norvegicus [13] = organism: Rattus norvegicus; assay: Michaelis-Menten constant for 7-ethoxycoumarin deethylation in rat liver microsomes exposed to 3-methylcholanthrene at concentration of 100 uM; conditions: Microsome
Summary of the method: as §2

Rattus norvegicus [14] = organism: Rattus norvegicus; assay: Michaelis-Menten constant for 7-ethoxycoumarin deethylation in rat liver microsomes exposed to beta-naphthoflavone at 500 uM; conditions: Microsome
Summary of the method: (§3)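 Liver microsomes from young male Sprague-Dawley rats (75-125 g) given the inducer ip in corn oil at 50 mg/kg on 3 successive days, microsomes isolated on day 4. 7-Ethoxycoumarin (2.5 to 300 μM final) in 0.1 M Tris-HCl pH 7.4 with NADPH-regenerating system. Reaction started with microsomal protein (0.375-0.56 mg), run 4 min at 37 °C, stopped with TCA. 7-Hydroxycoumarin read fluorometrically at pH 10.3. Inhibitor added from methanol stock, ≥4 assays per condition. KM/Vmax obtained by the Eisenthal–Cornish-Bowden direct linear method with 95% distribution-free confidence limits.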

Rattus norvegicus [15] = organism: Rattus norvegicus; assay: Maximum rate constant for 7-ethoxycoumarin deethylation in rat liver microsomes exposed to beta-naphthoflavone at 500 uM; conditions: Microsome
Summary of the method: as §2

Rattus norvegicus [16] = organism: Rattus norvegicus; assay: Michaelis-Menten constant for 7-ethoxycoumarin deethylation in rat liver microsomes exposed to beta-naphthoflavone at 1500 nM; conditions: Microsome
Rattus norvegicus [17] = organism: Rattus norvegicus; assay: Maximum rate constant for 7-ethoxycoumarin deethylation in rat liver microsomes exposed to beta-naphthoflavone at 5 uM; conditions: Microsome
Summary of the method: as §2

Rattus norvegicus [18] = organism: Rattus norvegicus; assay: Michaelis-Menten constant for 7-ethoxycoumarin deethylation in rat liver microsomes exposed to beta-naphthoflavone at 5 uM; conditions: Microsome
Summary of the method: as §2

Rattus norvegicus [19] = organism: Rattus norvegicus; assay: Michaelis-Menten constant for 7-ethoxycoumarin deethylation in rat liver microsomes exposed to beta-naphthoflavone at 2.5 uM; conditions: Microsome
Summary of the method: as §2

Rattus norvegicus [20] = organism: Rattus norvegicus; assay: Maximum rate constant for 7-ethoxycoumarin deethylation in rat liver microsomes exposed to beta-naphthoflavone at 1 uM; conditions: Microsome
Summary of the method: as §2

Rattus norvegicus [21] = organism: Rattus norvegicus; assay: Michaelis-Menten constant for 7-ethoxycoumarin deethylation in rat liver microsomes exposed to beta-naphthoflavone at 1 uM; conditions: Microsome
Summary of the method: as §2

Rattus norvegicus [22] = organism: Rattus norvegicus; assay: Maximum rate constant for 7-ethoxycoumarin deethylation in rat liver microsomes exposed to beta-naphthoflavone at 2.5 uM; conditions: Microsome
Summary of the method: as §2

Rattus norvegicus [23] = organism: Rattus norvegicus; assay: Michaelis-Menten constant for 7-ethoxycoumarin deethylation in rat liver microsomes exposed to beta-naphthoflavone at 50 uM; conditions: Microsome
Summary of the method: as §3

Rattus norvegicus [24] = organism: Rattus norvegicus; assay: Michaelis-Menten constant for 7-ethoxycoumarin deethylation in rat liver microsomes exposed to beta-naphthoflavone at 100 uM; conditions: Microsome
Summary of the method: as §2

Rattus norvegicus [25] = organism: Rattus norvegicus; assay: Michaelis-Menten constant for 7-ethoxycoumarin deethylation in rat liver microsomes 3-methylcholanthrene at a concentration of 5 uM; conditions: Microsome
Summary of the method: as §2

Rattus norvegicus [26] = organism: Rattus norvegicus; assay: Maximum rate constant for 7-ethoxycoumarin deethylation in rat liver microsomes exposed to 3-methylcholanthrene at 5 uM; conditions: Microsome
Summary of the method: as §2

Rattus norvegicus [27] = organism: Rattus norvegicus; assay: Maximum rate constant for 7-ethoxycoumarin deethylation in rat liver microsomes exposed to beta-naphthoflavone at 200 uM; conditions: Microsome
Summary of the method: as §2

Rattus norvegicus [28] = organism: Rattus norvegicus; assay: Michaelis-Menten constant for 7-ethoxycoumarin deethylation in rat liver microsomes exposed to 3-methylcholanthrene at concentration of 10 uM; conditions: Microsome
Summary of the method: as §2

Rattus norvegicus [29] = organism: Rattus norvegicus; assay: Compound was evaluated for alpha inhibition constant, in liver microsomes from beta-naphthoflavone-exposed rats; conditions: Microsome
Summary of the method: as §1

Rattus norvegicus [30] = organism: Rattus norvegicus; assay: Maximum rate constant for 7-ethoxycoumarin deethylation in rat liver microsomes exposed to beta-naphthoflavone at 100 uM; conditions: Microsome
Summary of the method: as §2

Rattus norvegicus [31] = organism: Rattus norvegicus; assay: Michaelis-Menten constant for 7-ethoxycoumarin deethylation in rat liver microsomes exposed to beta-naphthoflavone at 200 uM; conditions: Microsome
Summary of the method: as §2

Rattus norvegicus [32] = organism: Rattus norvegicus; assay: Maximum rate constant for 7-ethoxycoumarin deethylation in rat liver microsomes exposed to 3-methylcholanthrene at 50 uM; conditions: Microsome
Summary of the method: as §2

Rattus norvegicus [33] = organism: Rattus norvegicus; assay: Michaelis-Menten constant for 7-ethoxycoumarin deethylation in rat liver microsomes exposed to 3-methylcholanthrene at a concentration of 5 uM; conditions: Microsome
Summary of the method: as §2

Rattus norvegicus [34] = organism: Rattus norvegicus; assay: Compound was evaluated for alpha inhibition constant, in liver microsomes from 3-methylcholanthrene-exposed rats; conditions: Microsome
Summary of the method: as §1

Rattus norvegicus [35] = organism: Rattus norvegicus; assay: Michaelis-Menten constant for 7-ethoxycoumarin deethylation in rat liver microsomes exposed to beta-naphthoflavone at 150 uM; conditions: Microsome
Summary of the method: as §2

Rattus norvegicus [36] = organism: Rattus norvegicus; assay: Maximum rate constant for 7-ethoxycoumarin deethylation in rat liver microsomes exposed to beta-naphthoflavone at 150 uM; conditions: Microsome
Summary of the method: as §2

Rattus norvegicus [37] = organism: Rattus norvegicus; assay: Maximum rate constant for 7-ethoxycoumarin deethylation in rat liver microsomes exposed to beta-naphthoflavone at 50 uM; conditions: Microsome
Summary of the method: as §2

Rattus norvegicus [38] = organism: Rattus norvegicus; assay: Michaelis-Menten constant for 7-ethoxycoumarin deethylation in rat liver microsomes exposed to beta-naphthoflavone at 10 uM […]; conditions: Microsome
Summary of the method: as §2

**Q.** For `O=c1cc(-c2ccccc2)oc2cc3ccccc3cc12`, which Km (Rattus norvegicus [1]) is on record?
**A.** 66.3 µM

**Q.** What about the Alpha Ki (Rattus norvegicus [2]) of the same compound?
**A.** 11 µM

**Q.** And the Ki [3]?
**A.** 0.049 µM

**Q.** And the Vmax (pM min-1 mg-1) (Rattus norvegicus [4])?
**A.** 1240

**Q.** And the Km (Rattus norvegicus [5])?
**A.** 31.5 µM

**Q.** And the Vmax (pM min-1 mg-1) (Rattus norvegicus [6])?
**A.** 1210

**Q.** And the Vmax (pM min-1 mg-1) (Rattus norvegicus [7])?
**A.** 150

**Q.** And the Vmax (pM min-1 mg-1) (Rattus norvegicus [8])?
**A.** 114

**Q.** What about the Ki [9] of the same compound?
**A.** 0.24 µM

**Q.** What about the Km (Rattus norvegicus [10]) of the same compound?
**A.** 19.2 µM

**Q.** What about the Vmax (pM min-1 mg-1) (Rattus norvegicus [11]) of the same compound?
**A.** 88

**Q.** And the Alpha Ki (Rattus norvegicus [12])?
**A.** 0.21 µM

**Q.** What about the Km (Rattus norvegicus [13]) of the same compound?
**A.** 16.7 µM

**Q.** And the Km (Rattus norvegicus [14])?
**A.** 36.9 µM

**Q.** What about the Vmax (pM min-1 mg-1) (Rattus norvegicus [15]) of the same compound?
**A.** 1300

**Q.** And the Km (Rattus norvegicus [16])?
**A.** 93.1 µM

**Q.** What does the source list for `CC(C)c1ccccc1-n1ccnc1`?
**A.** Alpha Ki (Rattus norvegicus [2]): 1.4 µM; Vmax (pM min-1 mg-1) (Rattus norvegicus [17]): 227; Ki [9]: 0.3 µM; Km (Rattus norvegicus [18]): 41.7 µM; Km (Rattus norvegicus [19]): 35.8 µM; Vmax (pM min-1 mg-1) (Rattus norvegicus [20]): 734; Km (Rattus norvegicus [21]): 22.1 µM; Vmax (pM min-1 mg-1) (Rattus norvegicus [22]): 346

**Q.** What does the source list for `CC(C)c1ccccc1-n1cccc1`?
**A.** Km (Rattus norvegicus [23]): 44.1 µM; Km (Rattus norvegicus [24]): 52.2 µM; Ki [3]: 11 µM; Km (Rattus norvegicus [25]): 10.2 µM; Vmax (pM min-1 mg-1) (Rattus norvegicus [26]): 141; Ki [9]: 19 µM; Vmax (pM min-1 mg-1) (Rattus norvegicus [27]): 493; Km (Rattus norvegicus [28]): 29.7 µM; Alpha Ki (Rattus norvegicus [29]): 270 µM; Vmax (pM min-1 mg-1) (Rattus norvegicus [30]): 652; Km (Rattus norvegicus [31]): 91.3 µM; Vmax (pM min-1 mg-1) (Rattus norvegicus [32]): 94; Km (Rattus norvegicus [33]): 17.9 µM; Alpha Ki (Rattus norvegicus [34]): 60 µM

**Q.** Which Km (Rattus norvegicus [23]) does the source give for `c1ccc(-n2cccc2)cc1` here?
**A.** 28.4 µM

**Q.** What about the Alpha Ki (Rattus norvegicus [2]) of the same compound?
**A.** 430 µM

**Q.** And the Km (Rattus norvegicus [35])?
**A.** 64.3 µM

**Q.** What about the Vmax (pM min-1 mg-1) (Rattus norvegicus [36]) of the same compound?
**A.** 669

**Q.** What about the Ki [9] of the same compound?
**A.** 27 µM

**Q.** And the Vmax (pM min-1 mg-1) (Rattus norvegicus [30])?
**A.** 760

**Q.** What about the Vmax (pM min-1 mg-1) (Rattus norvegicus [37]) of the same compound?
**A.** 819

**Q.** What about the Km (Rattus norvegicus [38]) of the same compound?
**A.** 41.2 µM
